Experiment [1] concerns L1210. Description: Cytotoxicity against mouse L1210 cells after 48 hrs by coulter counter method. The format is functional, cell-based. The settings on record: L1210, 48 h. A digest of the protocol: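 L1210 cells in RPMI 1640 with 2 mM L-glutamine, penicillin, streptomycin and 20% heat-inactivated horse serum at 37 °C, 5% CO2. Drugs added in DMSO (0.5% final) to exponentially growing cells seeded at 0.8 × 10^5 cells/mL. Cells counted in triplicate after 48 h by Coulter counter. IC50 taken from probit regression of percent growth inhibition against log dose.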

Experiment [2] relates to L1210. Description: Cell cycle arrest in mouse L1210 cells assessed accumulation of cells at G1 phase at 100 uM after 21 hrs by propidium iodide staining-based flow cytometric analysis. The format is functional. The essentials:
(§1)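 L1210 leukemia cells in RPMI 1640 with 2 mM L-glutamine, penicillin, streptomycin and 20% heat-inactivated horse serum, exposed to several drug concentrations for 21 h at 37 °C, 5% CO2. Cells fixed in 70% ethanol, washed, then stained 30 min at room temperature in PBS containing RNAse and propidium iodide. Flow cytometry; result given as percentage of cells in each cell-cycle phase.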

Experiment [3] concerns L1210. The experiment can be described thus: Cell cycle arrest in mouse L1210 cells assessed accumulation of cells at G2/M phase at 50 uM after 21 hrs by propidium iodide staining-based flow cytometric analysis. The class given is functional. A digest of the protocol:
as §1

For experiment [4], the target named is GTPase KRas (Homo sapiens) (UniProt P01116). Description: Inhibition of KRas in human HCT cells at 0.2 uM relative to control. The format is cell-based.
GTPase KRas (Homo sapiens), sequence (P01116 whole entry, looked up): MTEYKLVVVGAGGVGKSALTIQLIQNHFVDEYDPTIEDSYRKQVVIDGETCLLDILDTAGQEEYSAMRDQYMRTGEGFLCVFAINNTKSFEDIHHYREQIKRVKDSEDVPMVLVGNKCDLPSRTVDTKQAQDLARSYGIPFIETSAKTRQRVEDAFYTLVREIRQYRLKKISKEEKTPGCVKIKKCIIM
For experiment [5] the target is unchanged. The experiment can be described thus: Inhibition of KRas in human HCT cells at 2 uM relative to control. The class given is cell-based.
The target is the same in experiment [6]. The experiment can be described thus: Inhibition of KRas in human HCT cells at 20 uM relative to control. The format is cell-based.
Experiment [7] shares this target. Description: Inhibition of KRas in human RKO cells at 0.2 uM relative to control. The format is cell-based.
Experiment [8] has the same target. Description: Inhibition of KRas in human RKO cells at 2 uM relative to control. The format is cell-based.
For experiment [9] the target is unchanged. The experiment can be described thus: Inhibition of KRas in human RKO cells at 20 uM relative to control. The class given is cell-based.
Experiment [10] has the same target. The experiment can be described thus: Inhibition of KRas in human Colon 320 cells at 0.2 uM relative to control. The class given is cell-based.
For experiment [11] the target is unchanged. Description: Inhibition of KRas in human Colon 320 cells at 2 uM relative to control. The class given is cell-based.
Experiment [12] has the same target. The experiment can be described thus: Inhibition of KRas in human Colon 320 cells at 20 uM relative to control. The class given is cell-based.
For experiment [13] the target is unchanged. Description: Inhibition of KRas in human SNU-C1 cells at 0.2 uM relative to control. The class given is cell-based.
The target is the same in experiment [14]. Description: Inhibition of KRas in human SNU-C1 cells at 2 uM relative to control. The class given is cell-based.
The target is the same in experiment [15]. The experiment can be described thus: Inhibition of KRas in human SNU-C1 cells at 20 uM relative to control. The class given is cell-based.
Experiment [16] deals with L1210. Description: Cell cycle arrest in mouse L1210 cells assessed accumulation of cells at 8N phase at 10 uM after 21 hrs by propidium iodide staining-based flow cytometric analysis relative to control. The format is functional. A digest of the protocol:
as §1
In general terms: In flow cytometry, cells or beads pass a laser one at a time.

For experiment [17], the system named is L1210. Description: Cell cycle arrest in mouse L1210 cells assessed accumulation of cells at G1 phase at 25 uM after 21 hrs by propidium iodide staining-based flow cytometric analysis. The format is functional. A digest of the protocol:
as §1

Experiment [18] relates to L1210. Description: Cell cycle arrest in mouse L1210 cells assessed accumulation of cells at G2/M phase at 100 uM after 21 hrs by propidium iodide staining-based flow cytometric analysis. The format is functional. The essentials:
as §1

In experiment [19] the test system is L1210. The experiment can be described thus: Cell cycle arrest in mouse L1210 cells assessed accumulation of cells at 8N phase at 5 uM after 21 hrs by propidium iodide staining-based flow cytometric analysis relative to control. The format is functional. A digest of the protocol: as §1

Active and inactive are the calls of the source. No cut-off for these calls is given here.

As for `COc1cc(C2c3cc4c(cc3CCN2CCCCCC(=O)O)OCCO4)cc(OC)c1OC` (stereo not drawn), the IC50 (in general, the concentration that gives 50% inhibition) with L1210 [1] turned out to be 9.4 µM. That is a single-digit micromolar value.

With `CCOC(=O)N1CCc2cc3c(cc2C1c1cc(OC)c(OC)c(OC)c1)OCCO3` (stereo not drawn), in the experiment on L1210 [1], the IC50 was above 10 µM.

The compound `COc1cc(C2NCCc3cc4c(cc32)OCCO4)cc(OC)c1OC` (stereo not drawn) returned an IC50 with L1210 [1] of 21.1 µM. Moreover, the outcome in the experiment on L1210 [2] was Active.

Take `COc1cc2c(c3c1c(=O)c1ccccc1n3C)C=CC(C)(C)O2` [ACRONINE]: the IC50 in the experiment on L1210 [1] stood at 21 µM. Further, the outcome with L1210 [3] was Active.

Compound `COc1cc(C2c3cc4c(cc3CCN2c2ccc(C#N)cc2)OCCO4)cc(OC)c1OC` (stereo not drawn) had an IC50 in the experiment with L1210 [1] of 3.6 µM. Moreover, the inhibition (commonly the percentage by which the read-out fell short of the control) in [4] amounted to 35.9%; in experiment [5], 16%; in [6], 45.2%; in experiment [7] it was 95.8%; in experiment [8], 7.7%; in experiment [9], 66.5%. Besides, the inhibition was found to be 0% in [10]; 22.5% in experiment [11]; 89.9% in experiment [12]; 6.6% in [13]; 32.5% in [14]; 43.5% in experiment [15]. The same compound displayed an Activity in the experiment on L1210 [16] of 70%.

`O=C(O)CCCCCN1CCc2cc3c(cc2C1c1ccncc1)OCCO3` (stereo not drawn) registered an IC50 in the experiment on L1210 [1] above 10 µM.

For `COc1cc(C2c3cc4c(cc3CCN2CCN(C)C)OCCO4)cc(OC)c1OC` (stereo not drawn), the result in the experiment with L1210 [17] was Active. This compound yielded an IC50 in the experiment with L1210 [1] of 3.7 µM.

`CCOC(CCN1CCc2cc3c(cc2C1c1cc(OC)c(OC)c(OC)c1)OCCO3)OCC` (stereo not drawn) came in with an IC50 in the experiment with L1210 [1] above 10 µM.

With `CCOC(=O)CCCCCN1CCc2cc3c(cc2C1c1cc(OC)c(OC)c(OC)c1)OCCO3` (stereo not drawn), in the experiment with L1210 [1], the IC50 is above 10 µM.

`COc1cc2c(cc1OC)C(c1cc(OC)c(OC)c(OC)c1)N(CCO)CC2` (stereo not drawn) came in with an IC50 in the experiment on L1210 [1] of 23.4 µM.

In the experiment with L1210 [1], `COc1cc(C2c3cc4c(cc3CCN2CC#N)OCCO4)cc(OC)c1OC` (stereo not drawn) registered an IC50 of 4.2 µM. In addition, the inhibition in [4] was determined as 12.1%; in experiment [5], 17%; in experiment [6] it was 49.1%; in experiment [7] it was 0%; in experiment [8], 16.3%; in [9] it was 79.2%. In addition, the inhibition in experiment [10] is 0%; in [11], 8.2%; in experiment [12], 74.7%; in experiment [13], 10%; in experiment [14] it was 6%; in experiment [15] it was 59.8%. The outcome in the experiment on L1210 [2] was Active.

In the experiment on L1210 [1], `COC(=O)CCCCCN1CCc2cc3c(cc2C1c1ccncc1)OCCO3` (stereo not drawn) registered an IC50 above 10 µM.

Regarding `COc1cc(C2c3cc4c(cc3CCN2c2ccc([N+](=O)[O-])cc2)OCCO4)cc(OC)c1OC` (stereo not drawn), the result in the experiment with L1210 [17] was Active. Besides, the IC50 in the experiment with L1210 [1] came out at 4.6 µM. Further, the inhibition in [4] was 0%; in experiment [5] it was 19.3%; in experiment [6], 55.9%; in [7], 17.9%; in experiment [8], 32.9%; in [9] it was 70.5%. Further, the inhibition in experiment [10] amounted to 0%; in experiment [11], 4%; in experiment [12], 92.5%; in experiment [13] it was 17.7%; in experiment [14], 35%; in [15], 42.7%.

Take `COc1cc(-c2nccc3cc4c(cc23)OCCO4)cc(OC)c1OC`: inhibition with L1210 [1] was half-maximal at 25.1 µM (IC50). Also, the result in the experiment on L1210 [18] was Active.

`COc1cc2c(cc1OC)C(c1cc(OC)c(OC)c(OC)c1)N(CC(O)CO)CC2` (stereo not drawn): the IC50 in the experiment with L1210 [1] came out at 15.3 µM.

On to `COc1cc(C2c3cc4c(cc3CCN2CCN)OCCO4)cc(OC)c1OC` (stereo not drawn), for which the result in the experiment on L1210 [17] was Active. It took 2 µM to reach half-maximal inhibition in the experiment with L1210 [1] (IC50). The inhibition in experiment [4] is 0%; in [5], 16.2%; in experiment [6], 56.9%; in [7], 0%; in experiment [8] it was 10.1%; in experiment [9], 92.7%. The inhibition was 0% in [10]; 20.1% in experiment [11]; 85.3% in [12]; 12.2% in experiment [13]; 2.4% in experiment [14]; 57.1% in experiment [15].

Consider `CCN(CC)CCN1CCc2cc3c(cc2C1c1cc(OC)c(OC)c(OC)c1)OCCO3` (stereo not drawn), for which the IC50 in the experiment on L1210 [1] was found to be 4.1 µM. In other words, the single-digit micromolar range.

Regarding `CCOC(=O)N1CCc2cc3c(cc2C1c1ccncc1)OCCO3` (stereo not drawn), the IC50 in the experiment on L1210 [1] is above 10 µM.

On to `COc1cc(C2c3cc4c(cc3CCN2CCO)OCCO4)cc(OC)c1OC` (stereo not drawn), for which the IC50 in the experiment with L1210 [1] was found to be 2.6 µM. Also, the inhibition in experiment [4] came to 18%; in experiment [5], 12.1%; in [6], 46.5%; in experiment [7] it was 0%; in experiment [8], 6.3%; in [9], 76.7%. Also, the inhibition in [10] is 12.2%; in experiment [11], 0%; in experiment [12], 78.2%; in experiment [13], 12.3%; in experiment [14] it was 11.5%; in experiment [15] it was 19.7%. The same compound returned an Activity in the experiment on L1210 [19] of 70%.

Values taken from ChEMBL document CHEMBL4145473, “Substituted tetrahydroisoquinolines: synthesis, characterization, antitumor activity and other biological properties” (Eur J Med Chem, 2018).
